Sampled rows, rich in hits. Any-hit rate of the full collection: about 1.4%.
Tn7 DDE FP – DD(E)-Tn7 binding inhibition, primary FP screen; P02675; FP displacement of FITC-Tn7 peptide from fibrin DD(E); 0% = median of compound wells per plate; inhibition, % at 8.3 µM; 0.13% of 370,000 active;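 active = inhibition above the mean of compounds falling within the control limits plus 3 SD of them, cut at about 14% in these data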
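Test system – human fibrin DD(E) · Times – 10 min preincubation, 3 h with tracer, room temperature · Detection – fluorescence polarization of the labelled Tn7 tracer · Measure – percent inhibition normalized to high-control wells · Benchmarks – high control wells with 10 µM unlabelled Aha-Tn7 peptide (full inhibition) · Repeats – singlicate testing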
DDE Tn6 FP inh – DD(E)-Tn6 binding inhibition, primary FP screen; P02675; Fibrin DD(E) TRITC-Tn6 fluorescence polarization displacement; inhibition, % at 8.3 µM; 0.21% of 370,000 active;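 active = inhibition above a per-campaign cutoff: mean of compounds within control limits plus 3 SD, cut at about 15% in these data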
PLC-beta3 inh – inhibitors of human phospholipase C beta3; 0.18% of 370,000 active; AID 720704; inhibition, % at 12.2 µM; Q01970; Purified PLC-beta3, fluorogenic substrate, fluorescence; in the data active = inhibition above about 11%
Target sequence (Q01970 whole entry, looked up): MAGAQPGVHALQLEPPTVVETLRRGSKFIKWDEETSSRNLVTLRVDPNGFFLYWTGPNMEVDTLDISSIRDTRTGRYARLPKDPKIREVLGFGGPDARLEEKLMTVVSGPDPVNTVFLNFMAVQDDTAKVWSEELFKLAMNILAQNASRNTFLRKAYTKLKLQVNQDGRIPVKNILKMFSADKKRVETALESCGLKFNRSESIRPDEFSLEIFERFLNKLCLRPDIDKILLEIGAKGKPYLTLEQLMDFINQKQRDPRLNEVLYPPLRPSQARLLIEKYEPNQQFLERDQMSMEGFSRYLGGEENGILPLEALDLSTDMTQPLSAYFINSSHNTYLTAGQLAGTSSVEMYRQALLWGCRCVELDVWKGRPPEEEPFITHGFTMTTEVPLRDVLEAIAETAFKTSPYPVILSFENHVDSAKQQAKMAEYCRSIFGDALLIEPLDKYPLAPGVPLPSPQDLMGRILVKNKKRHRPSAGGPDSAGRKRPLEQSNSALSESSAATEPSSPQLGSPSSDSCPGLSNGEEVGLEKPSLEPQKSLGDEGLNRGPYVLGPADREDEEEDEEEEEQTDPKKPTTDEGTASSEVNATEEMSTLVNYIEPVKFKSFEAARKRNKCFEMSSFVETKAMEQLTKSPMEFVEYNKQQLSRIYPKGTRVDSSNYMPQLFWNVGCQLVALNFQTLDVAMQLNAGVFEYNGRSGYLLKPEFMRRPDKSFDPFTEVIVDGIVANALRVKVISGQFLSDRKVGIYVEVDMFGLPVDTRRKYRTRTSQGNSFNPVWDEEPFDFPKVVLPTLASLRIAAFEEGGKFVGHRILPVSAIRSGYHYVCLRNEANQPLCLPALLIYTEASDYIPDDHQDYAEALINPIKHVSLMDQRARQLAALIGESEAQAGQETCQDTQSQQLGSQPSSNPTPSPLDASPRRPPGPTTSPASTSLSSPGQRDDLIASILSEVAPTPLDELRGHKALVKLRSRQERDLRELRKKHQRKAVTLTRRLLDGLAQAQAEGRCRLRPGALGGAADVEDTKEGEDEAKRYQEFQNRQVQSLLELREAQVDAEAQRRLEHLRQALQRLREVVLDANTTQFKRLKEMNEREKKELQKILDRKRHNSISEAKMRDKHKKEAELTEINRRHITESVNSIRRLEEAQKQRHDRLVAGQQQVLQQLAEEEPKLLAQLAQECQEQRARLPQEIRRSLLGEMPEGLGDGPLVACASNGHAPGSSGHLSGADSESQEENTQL
PLCg1 inh – PLC-gamma1 (human) inhibition, primary screen; P19174; purified PLC-gamma1, fluorogenic substrate, fluorescence; inhibition, % at 12.2 µM; 0.84% of 370,000 active
FID counter – counter-screen for HCV NS3 helicase inhibitors: DNA intercalator displacement | inhibition, % at 7.9 µM | 0.17% of 290,000 active | AID 1845 | DNA fluorescent intercalator displacement, fluorescence; in the data active = inhibition above about 37%;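 also: higher means more ethidium bromide displaced from hairpin DNA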
PLCg1 ctr – counter-screen for PLC-beta3 inhibitors: inhibitors of human PLC-gamma1; purified PLC-gamma1, fluorogenic substrate, fluorescence; AID 743258; shares compounds with PLCg1 inh; 3.1% of 3,300 active; inhibition, % at 12.3 µM
PLCbeta3 conf – confirmation of human PLC-beta3 inhibitors. shares compounds with PLCg1 inh. purified PLC-beta3, fluorogenic substrate fluorescence. inhibition, % at 12.3 µM. 1% of 3,300 active; in the data active = inhibition above about 11%
Of the large screens only hits and unclear results are named; the others gave an inactive call (follow-up assays come after a bar, where shown). Rule as the data show it, unless noted: active = inhibition above about 9.5%; inactive = the rest.

CC1CCCC(C)N1C(=O)COC(=O)c1ccc(O)cc1 (configuration not stated)	PLCg1 inh 20 | PLCg1 ctr inactive | PLCbeta3 conf inactive
COc1cccc(C2=Cc3ccc(F)cc3C(CC(C)=O)N2c2ccc(-c3cncnc3)cc2)c1 (configuration not stated)	none (no result: FID counter)
COc1ccc(S(=O)(=O)N2CCN(CCOc3ccccc3Cl)CC2)cc1OC	none (no result: FID counter)
COC(=O)[C@]12CCCCC=C1N(Cc1cccc3ccccc13)C(=O)[C@H](CC(=O)NCc1cccc(C(F)(F)F)c1)C2	none (no result: FID counter)
CCn1c(SCC(=O)Nc2ccc(C(C)=O)cc2)nc2nc3c(cc2c1=O)CCCC3	PLCg1 inh 9.7 | PLCg1 ctr inactive | PLCbeta3 conf inactive
Cc1ccc(C2(C)NC(=O)N(CC(=O)Nc3cc(S(=O)(=O)N4CCOCC4)ccc3C)C2=O)cc1 (configuration not stated)	PLCg1 inh 10.2 | PLCg1 ctr inactive | PLCbeta3 conf inactive
O=C(c1cnc(-c2ccccc2)s1)c1ccc(Cl)cc1Cl	PLCg1 inh 9.7 | PLCg1 ctr inactive | PLCbeta3 conf inactive
Cn1c(SCC(=O)NC2CCCCC2)nnc1-c1cccnc1	none
Cc1ccc(C)c(NC2=NS(=O)(=O)c3ccccc32)c1	PLCg1 inh 11 | PLCg1 ctr inactive | PLCbeta3 conf inactive
Cc1c(C#N)c(NC(=O)c2cccc(Cl)c2)n(Cc2ccccc2)c1C	PLCg1 inh 9.9 | PLCg1 ctr inactive | PLCbeta3 conf inactive
O=C(NCC(=O)N(c1cccnc1)C(C(=O)NC1CCCC1)c1ccccc1)c1ccco1 (configuration not stated)	none
O=C(c1ccncc1)N1CCCC(N2CCN(c3ccc(F)cc3)CC2)C1 (configuration not stated)	PLCg1 inh 11 | PLCg1 ctr inactive | PLCbeta3 conf inactive
Cc1[nH]n(-c2ccccc2)c(=O)c1C(c1cccc([N+](=O)[O-])c1O)c1c(C)[nH]n(-c2ccccc2)c1=O	PLC-beta3 inh 14, PLCg1 inh 31 | PLCg1 ctr inactive | PLCbeta3 conf inactive
Cc1onc(-c2ccccc2)c1CNS(=O)(=O)c1cccc(Cl)c1	PLCg1 inh 11 | PLCg1 ctr inactive | PLCbeta3 conf inactive
Cn1c(=O)[nH]c(=O)c2c1ncn2CCN1CCOCC1	PLC-beta3 inh 11 | PLCg1 ctr inactive | PLCbeta3 conf inactive
CCN(CC)S(=O)(=O)c1ccc(NC(=O)COC(=O)CCc2cc(OC)c(OC)c(OC)c2)cc1	PLC-beta3 inh 11 | PLCg1 ctr inactive | PLCbeta3 conf inactive
CCn1c(SCC(=O)Nc2ccc(Cl)cc2)nc2nc3c(cc2c1=O)CCCC3	none
CCC(=O)N1CCc2cc(S(=O)(=O)N3CCCC3)ccc21	none
CCc1ccc(CNc2ccc3c(c2)ncn3C(C)(C)C)cc1	none
CCCCCC(=O)OC(CN1CCCCCC1)CN1CCCC1=O (configuration not stated)	none
Nc1cccc(C(=O)OCC(=O)Nc2cccc3c2C(=O)c2ccccc2C3=O)c1	none
COc1ccc(N2CCN(Cc3nc4c(c(=O)n(C)c(=O)n4C)n3CCc3ccccc3)CC2)cc1	PLCg1 inh 13 | PLCg1 ctr inactive | PLCbeta3 conf inactive
CN1CCN(CCC(=O)N/N=C/c2ccccn2)CC1	PLCg1 inh 10 | PLCg1 ctr inactive | PLCbeta3 conf inactive
CCn1cnnc1SCC(=O)Nc1ccccc1C(=O)NC1CC1	PLC-beta3 inh 11, PLCg1 inh 11 (no result: FID counter) | PLCg1 ctr inactive | PLCbeta3 conf inactive
COC(=O)N1CCCCC1c1cc(C(=O)NCc2ccccc2)no1 (configuration not stated)	PLCg1 inh 10.4 (no result: FID counter) | PLCg1 ctr inactive | PLCbeta3 conf inactive
Cn1c(=O)c2c(ncn2CC(=O)OCC(=O)Nc2cc(Cl)ccc2C#N)n(C)c1=O	none (no result: FID counter)
CCOc1ccccc1N1CCN(C(=S)NCc2ccccc2)CC1	PLCg1 inh 9.7 | PLCg1 ctr inactive | PLCbeta3 conf inactive
O=C(COC(=O)CCNS(=O)(=O)c1ccccc1)NC(=O)Cc1ccccc1	none (no result: FID counter)
COc1ccc(-n2nc(C(=O)N3CCN(c4ccc(F)cc4)CC3)c3ccccc3c2=O)c(OC)c1	none
Cc1cc(C)c(NC(=O)CN(C)C(=O)c2ccc(OCc3ccccc3)cc2)c(C)c1	none (no result: FID counter)
O=C(c1ccc(CSc2nc3ccncc3[nH]2)cc1)N1CCCCCC1	none
CCCCNc1c2c3c(cccc3n(C)c1=O)C(=O)c1ccccc1-2	none (no result: Tn7 DDE FP, DDE Tn6 FP inh, PLC-beta3 inh, PLCg1 inh)
NN1C(=O)/C(=C\c2ccco2)SC1=S	PLCg1 inh 18 | PLCg1 ctr inactive | PLCbeta3 conf inactive
CC(=O)c1ccccc1NS(=O)(=O)c1c(C)nn(-c2ccccc2)c1C	none
O=C(COc1ccccc1)N=C1SC2CS(=O)(=O)CC2N1c1ccc(F)cc1F (configuration not stated)	PLCg1 inh 10 | PLCg1 ctr inactive | PLCbeta3 conf inactive
O=C(CSCc1ccccc1)Nc1cccc(F)c1	PLCg1 inh 11 | PLCg1 ctr inactive | PLCbeta3 conf inactive
COc1ccc(Cl)cc1NC(=O)CCN1C(=O)C2CC=CCC2C1=O (configuration not stated)	none
CCOC(=O)c1c(NC(=O)CS(=O)(=O)c2cn(CC)c3ccccc23)sc2c1CCCCC2	none
COc1ccc(S(=O)(=O)NCC2CCCN(C(=O)c3cccs3)C2)cc1 (configuration not stated)	none
CCc1ccc(CNc2ccc3c(c2)ncn3CC)cc1	none
CC1=CC(=O)C(C(C)C)=CC1=NC(=O)c1ccc(C)cc1	PLC-beta3 inh 11, PLCg1 inh 11 | PLCg1 ctr inactive | PLCbeta3 conf inactive
Cn1ccnc1C(O)c1ccccc1 (configuration not stated)	none
Cc1nn(-c2ccccc2)c(N2CCCC2)c1/C=N/NC(=O)C1CC1	PLCg1 inh 12 | PLCg1 ctr inactive | PLCbeta3 conf inactive
O=C(CSCc1ccccc1Cl)N1CCN(c2ccccn2)CC1	none
CCc1ccc(C2c3[nH]c4ccccc4c3CCN2C(=O)c2cc(C)nn2C)cc1 (configuration not stated)	PLCg1 inh 10 | PLCg1 ctr inactive | PLCbeta3 conf inactive
COc1ccc(CNc2nc3c(c(=O)n(Cc4ccc(Cl)cc4)c(=O)n3C)n2C)cc1	PLCg1 inh 10.2 | PLCg1 ctr inactive | PLCbeta3 conf inactive
COc1ccc(NC(=O)Nc2cccc3c2O[C@H](CN(C)S(=O)(=O)c2ccc(OC)cc2)[C@@H](C)CN([C@H](C)CO)C3=O)cc1	none (no result: FID counter)
Cc1cc(OC(C)C(=O)N(Cc2cccs2)C2CCS(=O)(=O)C2)ccc1Cl (configuration not stated)	none
COC(=O)C1=C(C(=O)OC)[C@@H]2N(C)c3ccc(OC)cc3[C@@]23C[C@@H](C(=O)OC)N(C(=O)CC(C)C)C3=N1	PLCg1 inh 9.6 (no result: FID counter) | PLCg1 ctr inactive | PLCbeta3 conf inactive
CC1CCC(C(C)C)C(OCC(O)C[N+]2(C)CCCCC2)C1 (configuration not stated)	PLCg1 inh 11 | PLCg1 ctr inactive | PLCbeta3 conf inactive
